Measured values as given in ChEMBL document CHEMBL1123550, “Synthesis and biological activity of benzothiazolo[3,2-a]quinolone antibacterial agents” (1986).
≈ marks a conversion by molar mass, not a printed value.

What was measured:
[1] = tested on: Acinetobacter; experiment: Compound was tested in vitro for antibiotic activity against the bacteria Acinetobacter sp. CMX669; assay type: functional
Summary of the method: (§1)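 Overnight cultures were grown in brain-heart infusion broth at 36 °C. The compound was diluted twofold in brain-heart infusion agar over a range of 200 to 0.005 µg/mL (final). Each plate received about 10⁴ organisms and was incubated at 36 °C for 18 h. The MIC was taken as the lowest concentration giving no visible growth.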

[2] = tested on: Escherichia coli; experiment: Compound was tested in vitro for antibiotic activity against the bacteria Escherichia coli juhl; assay type: functional; summary of the method: as §1
[3] = tested on: Klebsiella aerogenes; experiment: Compound was tested in vitro for antibiotic activity against bacteria Enterobacter aerogenes ATCC 13048; assay type: functional; summary of the method: as §1
[4] = tested on: Klebsiella pneumoniae; experiment: Compound was tested in vitro for antibiotic activity against the bacteria Klebsiella pneumoniae 8045; assay type: functional; summary of the method: as §1
[5] = tested on: Pseudomonas aeruginosa; experiment: Compound was tested in vitro for antibiotic activity against the bacteria Pseudomonas aeruginosa 5007; assay type: functional; summary of the method: as §1
[6] = tested on: Pseudomonas aeruginosa; experiment: Compound was tested in vitro for antibiotic activity against the bacteria Pseudomonas aeruginosa K799/WT; assay type: functional; summary of the method: as §1
[7] = tested on: Staphylococcus epidermidis; experiment: The compound was tested in vitro for antibiotic activity against Staphylococcus epidermidis 3519; assay type: functional; summary of the method: as §1
[8] = tested on: Staphylococcus aureus; experiment: The compound was tested in vitro for antibiotic activity against Staphylococcus aureus 686B; assay type: functional; summary of the method: as §1
[9] = tested on: Staphylococcus aureus; experiment: The compound was tested in vitro for antibiotic activity against Staphylococcus aureus ATCC 6538P; assay type: functional; summary of the method: as §1
[10] = tested on: Enterococcus faecium; experiment: The compound was tested in vitro for antibiotic activity against […] ATCC 8043; assay type: functional; summary of the method: as §1
[11] = tested on: Streptococcus pyogenes; experiment: The compound was tested in vitro for antibiotic activity against Streptococcus pyogenes 930

**Q.** Which results are given for `O=C(O)c1c(=O)c2cc(F)c(N3CCNCC3)cc2n2c1sc1ccccc12`?
**A.** MIC [1]: 0.39 µg/mL (≈ 0.981 µM); MIC [2]: 0.2 µg/mL (≈ 0.503 µM); MIC [3]: 0.78 µg/mL (≈ 1.96 µM); MIC [4]: 0.2 µg/mL (≈ 0.503 µM); MIC [5]: 1.56 µg/mL (≈ 3.93 µM); MIC [6]: 1.56 µg/mL (≈ 3.93 µM); MIC [7]: 0.39 µg/mL (≈ 0.981 µM); MIC [8]: 0.39 µg/mL (≈ 0.981 µM); MIC [9]: 0.39 µg/mL (≈ 0.981 µM); MIC [10]: 0.78 µg/mL (≈ 1.96 µM); MIC [11]: 0.78 µg/mL (≈ 1.96 µM)

**Q.** `CC(=O)N1CCN(c2cc3c(cc2F)c(=O)c(C(=O)O)c2sc4ccccc4n23)CC1` was tested. Which MIC [1] did it give?
**A.** 6.2 µg/mL (≈ 14.1 µM)

**Q.** And the MIC [2]?
**A.** 6.2 µg/mL (≈ 14.1 µM)

**Q.** What about the MIC [3] of the same compound?
**A.** > 100 µg/mL

**Q.** What about the MIC [4] of the same compound?
**A.** 1.56 µg/mL (≈ 3.55 µM)

**Q.** What about the MIC [5] of the same compound?
**A.** > 100 µg/mL

**Q.** What about the MIC [6] of the same compound?
**A.** > 100 µg/mL

**Q.** What about the MIC [7] of the same compound?
**A.** 0.39 µg/mL (≈ 0.887 µM)

**Q.** What about the MIC [8] of the same compound?
**A.** 0.2 µg/mL (≈ 0.455 µM)

**Q.** What about the MIC [9] of the same compound?
**A.** 0.2 µg/mL (≈ 0.455 µM)

**Q.** What about the MIC [10] of the same compound?
**A.** 6.2 µg/mL (≈ 14.1 µM)

**Q.** What about the MIC [11] of the same compound?
**A.** 3.1 µg/mL (≈ 7.05 µM)

**Q.** Which MIC [11] does the source give for `CN1CCN(c2cc3c(cc2F)c(=O)c(C(=O)O)cn3-c2ccccc2)CC1` here?
**A.** 3.1 µg/mL (≈ 8.13 µM)

**Q.** Which MIC [11] does the source give for `CCn1cc(C(=O)O)c(=O)c2cc(F)c(N3CCNCC3)cc21` [NORFLOXACIN] here?
**A.** 3.1 µg/mL (≈ 9.71 µM)

**Q.** For `Cc1cccc(C)c1-n1cc(C(=O)O)c(=O)c2cc(F)c(N3CCN(C)CC3)cc21`, which MIC [11] is on record?
**A.** > 100 µg/mL

**Q.** With `Cc1ccccc1-n1cc(C(=O)O)c(=O)c2cc(F)c(N3CCN(C)CC3)cc21` as the compound, how does the MIC [11] read?
**A.** 50 µg/mL (≈ 126 µM)

**Q.** For `CCC(=O)N1CCN(c2cc3c(cc2F)c(=O)c(C(=O)O)c2sc4ccccc4n23)CC1`, which MIC [1] is on record?
**A.** 0.1 µg/mL (≈ 0.221 µM)

**Q.** What about the MIC [2] of the same compound?
**A.** 6.2 µg/mL (≈ 13.7 µM)

**Q.** And the MIC [3]?
**A.** 12.5 µg/mL (≈ 27.6 µM)

**Q.** And the MIC [4]?
**A.** 1.56 µg/mL (≈ 3.44 µM)

**Q.** And the MIC [5]?
**A.** > 100 µg/mL

**Q.** And the MIC [6]?
**A.** > 100 µg/mL

**Q.** What about the MIC [7] of the same compound?
**A.** 0.39 µg/mL (≈ 0.86 µM)

**Q.** And the MIC [8]?
**A.** 0.39 µg/mL (≈ 0.86 µM)

**Q.** And the MIC [9]?
**A.** 0.39 µg/mL (≈ 0.86 µM)

**Q.** What about the MIC [10] of the same compound?
**A.** 6.2 µg/mL (≈ 13.7 µM)

**Q.** And the MIC [11]?
**A.** 3.1 µg/mL (≈ 6.84 µM)

**Q.** For `O=C(O)c1cn(-c2ccccc2)c2cc(N3CCNCC3)c(F)cc2c1=O`, which MIC [7] is on record?
**A.** 0.78 µg/mL (≈ 2.12 µM)

**Q.** And the MIC [11]?
**A.** 1.56 µg/mL (≈ 4.25 µM)

**Q.** What does the source list for `CN1CCN(c2cc3c(cc2F)c(=O)c(C(=O)O)c2sc4ccccc4n23)CC1`?
**A.** MIC [1]: 0.39 µg/mL (≈ 0.948 µM); MIC [2]: 0.78 µg/mL (≈ 1.9 µM); MIC [3]: 1.56 µg/mL (≈ 3.79 µM); MIC [4]: 0.39 µg/mL (≈ 0.948 µM); MIC [5]: 6.2 µg/mL (≈ 15.1 µM); MIC [6]: 6.2 µg/mL (≈ 15.1 µM); MIC [7]: 0.78 µg/mL (≈ 1.9 µM); MIC [8]: 0.39 µg/mL (≈ 0.948 µM); MIC [9]: 0.39 µg/mL (≈ 0.948 µM); MIC [10]: 1.56 µg/mL (≈ 3.79 µM); MIC [11]: 1.56 µg/mL (≈ 3.79 µM)
